# Experimental data reported in publication PMC10949176 (Clinical and Translational Science, 2024).
# “And” between values parts separate entries of the source, which are not always exact repeats. Equal entries are not always repeated. “Also recorded” adds a separate entry of the source.
# Key:
# [1] = Preliminary reaction phenotyping of palbociclib in hepatocytes; format: in vitro ADME; conditions: novel approach (manuscript under preparation)
# [2] = system: palbociclib metabolic pathways in co‐culture human hepatocyte models; format: in vitro ADME
# [3] = system: CYP2B6 mRNA (marker of CAR); assay: mRNA induction in sandwich cultured hepatocytes; format: cell-based, human; conditions: RIS qualified donor HH1103, sandwich cultured hepatocytes, 48 h
# [4] = system: CYP3A4 mRNA (marker of PXR); assay: mRNA induction in sandwich cultured hepatocytes; format: cell-based, human; conditions: RIS qualified donor HH1103, sandwich cultured hepatocytes, 48 h
# [5] = biological target: T1, SULT2A1 (Homo sapiens, UniProt Q06520); assay: Recombinant SULT inhibition by ABT, SULT2A1; format: biochemical; conditions: 1 mM ABT, raloxifene probe substrate, data not shown
# T1 sequence (Q06520 1-285): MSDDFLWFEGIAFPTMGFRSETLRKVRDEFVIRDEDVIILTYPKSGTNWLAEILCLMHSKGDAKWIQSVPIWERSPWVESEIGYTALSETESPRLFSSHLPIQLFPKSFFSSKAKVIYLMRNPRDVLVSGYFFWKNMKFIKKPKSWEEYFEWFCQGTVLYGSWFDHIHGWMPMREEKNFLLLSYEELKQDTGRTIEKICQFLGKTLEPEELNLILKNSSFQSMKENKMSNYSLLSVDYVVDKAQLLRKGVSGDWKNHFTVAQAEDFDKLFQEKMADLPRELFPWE
# [6] = biological target: UGT2B15 (Homo sapiens, UniProt P54855); assay: UGT inhibition in suspension human hepatocytes; format: cell-based; conditions: read-out: Ki,u HHEPs; UGT2B15, Oxazepam 10 μM, unbound
# [7] = system: recombinant SULT2B1; assay: Recombinant SULT inhibition by ABT, SULT2B1; format: biochemical; conditions: 1 mM ABT, raloxifene probe substrate, data not shown
# [8] = biological target: UGT1A3 (Homo sapiens, UniProt P35503); assay: UGT inhibition in suspension human hepatocytes; format: cell-based; conditions: read-out: Ki,u HHEPs; UGT1A3, CDCA 2 μM, unbound
# [9] = system: recombinant SULT1C2; assay: Recombinant SULT inhibition by ABT, SULT1C2; format: biochemical; conditions: 1 mM ABT, raloxifene probe substrate, data not shown
# [10] = biological target: UGT1A9 (Homo sapiens, UniProt O60656); assay: UGT inhibition in suspension human hepatocytes; format: cell-based; conditions: read-out: Ki,u HHEPs; UGT1A9, Propofol 10 μM, unbound
# [11] = system: recombinant SULT1C4; assay: Recombinant SULT inhibition by ABT, SULT1C4; format: biochemical; conditions: 1 mM ABT, raloxifene probe substrate, data not shown
# [12] = system: recombinant SULT1A3; assay: Recombinant SULT inhibition by ABT, SULT1A3; format: biochemical; conditions: 1 mM ABT, raloxifene probe substrate, data not shown
# [13] = system: recombinant SULT1B1; assay: Recombinant SULT inhibition by ABT, SULT1B1; format: biochemical; conditions: 1 mM ABT, raloxifene probe substrate, data not shown
# [14] = biological target: UGT1A6 (Homo sapiens, UniProt P19224); assay: UGT inhibition in suspension human hepatocytes; format: cell-based; conditions: UGT1A6, Serotonin 1715 μM, unbound
# [15] = biological target: UGT2B7 (Homo sapiens, UniProt P16662); assay: UGT inhibition in suspension human hepatocytes; format: cell-based; conditions: read-out: Ki,u HHEPs; UGT2B7, Zidovudine 100 μM, unbound
# [16] = biological target: UGT1A1 (Homo sapiens, UniProt P22309); assay: UGT inhibition in suspension human hepatocytes; format: cell-based; conditions: UGT1A1, β‐Estradiol 3 μM, unbound
# [17] = biological target: UGT1A4 (Homo sapiens, UniProt P22310); assay: UGT inhibition in suspension human hepatocytes; format: cell-based; conditions: read-out: Ki,u HHEPs; UGT1A4, TFP 1 μM, unbound
# [18] = system: recombinant SULT1E1; assay: Recombinant SULT inhibition by ABT, SULT1E1; format: biochemical; conditions: 1 mM ABT, raloxifene probe substrate, data not shown
# [19] = system: recombinant SULT1A1; assay: Recombinant SULT inhibition by ABT, SULT1A1; format: biochemical; conditions: 1 mM ABT, raloxifene probe substrate, data not shown
# [20] = system: palbociclib intrinsic clearance in Hμrel co‐culture hepatocytes; assay: Impact of ARV-471 on intrinsic clearance of palbociclib in Hμrel; format: in vitro ADME, human; conditions: at ~3 μM ARV‐471
# [21] = biological target: T1, SULT2A1; assay: ARV-471 inhibition of recombinant SULT2A1; format: biochemical; conditions: rSULT2A1 IC50 (DHEAS formation)
# Summary of the method: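 Recombinant human SULT2A1 incubated with varying test compound concentrations. Read-out was formation of DHEAS, with IC50 derived from the concentration response. Mean of three.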
# [22] = system: CYP3A; assay: CYP3A activity in Hμrel with ARV-471; format: cell-based, human
# [23] = ref https://endpts.com/arvinas‐reports‐delay‐for‐pfizer‐partnered‐protein‐degradation‐program/, cited from earlier work
# [24] = system: palbociclib sulfation; assay: Formation of palbociclib sulfate in Hμrel with ARV-471; format: cell-based, human
# [25] = biological target: T1, SULT2A1; assay: ARV-471 inhibition of SULT2A1 in Hμrel; format: cell-based; conditions: Hμrel IC50 (DHEAS formation, SULT2A1), Hμrel model
# Summary of the method: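 Hμrel co-culture of mixed-gender, five-donor pooled hepatocytes, acclimated 24 h at 37°C, 5% CO₂, exposed to varying test compound concentrations. […] DHEAS formation was measured and IC50 derived. Mean of three.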
# [26] = Hμrel, 1'hydroxylation of midazolam
# UGT1A1, sequence (P22309 26-533): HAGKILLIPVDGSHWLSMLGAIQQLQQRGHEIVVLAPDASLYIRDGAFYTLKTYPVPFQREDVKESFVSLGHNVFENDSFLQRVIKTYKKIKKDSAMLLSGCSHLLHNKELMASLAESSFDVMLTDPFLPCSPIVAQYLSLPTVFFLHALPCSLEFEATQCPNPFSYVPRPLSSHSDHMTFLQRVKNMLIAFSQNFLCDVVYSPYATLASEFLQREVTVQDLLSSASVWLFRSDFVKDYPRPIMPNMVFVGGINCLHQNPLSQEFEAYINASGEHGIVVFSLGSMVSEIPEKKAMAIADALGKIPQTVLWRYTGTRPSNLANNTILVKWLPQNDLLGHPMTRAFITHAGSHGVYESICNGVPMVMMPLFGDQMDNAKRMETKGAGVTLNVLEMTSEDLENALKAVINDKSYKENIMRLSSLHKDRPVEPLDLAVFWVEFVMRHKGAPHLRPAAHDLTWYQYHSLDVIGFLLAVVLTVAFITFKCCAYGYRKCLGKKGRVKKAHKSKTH
# UGT1A6, sequence (P19224 27-532): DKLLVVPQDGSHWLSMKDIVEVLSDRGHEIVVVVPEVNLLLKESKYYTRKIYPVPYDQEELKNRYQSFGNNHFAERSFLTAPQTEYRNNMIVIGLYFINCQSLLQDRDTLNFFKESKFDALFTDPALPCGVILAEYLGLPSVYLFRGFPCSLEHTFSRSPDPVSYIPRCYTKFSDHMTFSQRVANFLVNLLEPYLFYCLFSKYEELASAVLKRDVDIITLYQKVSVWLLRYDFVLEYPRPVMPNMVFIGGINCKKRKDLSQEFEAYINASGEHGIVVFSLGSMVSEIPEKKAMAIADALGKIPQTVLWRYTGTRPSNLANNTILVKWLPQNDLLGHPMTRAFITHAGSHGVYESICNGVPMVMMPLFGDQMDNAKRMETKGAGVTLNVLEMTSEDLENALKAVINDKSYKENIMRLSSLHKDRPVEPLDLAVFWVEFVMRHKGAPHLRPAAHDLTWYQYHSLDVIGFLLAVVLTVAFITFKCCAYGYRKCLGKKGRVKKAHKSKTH
# UGT2B7, sequence (P16662 24-529): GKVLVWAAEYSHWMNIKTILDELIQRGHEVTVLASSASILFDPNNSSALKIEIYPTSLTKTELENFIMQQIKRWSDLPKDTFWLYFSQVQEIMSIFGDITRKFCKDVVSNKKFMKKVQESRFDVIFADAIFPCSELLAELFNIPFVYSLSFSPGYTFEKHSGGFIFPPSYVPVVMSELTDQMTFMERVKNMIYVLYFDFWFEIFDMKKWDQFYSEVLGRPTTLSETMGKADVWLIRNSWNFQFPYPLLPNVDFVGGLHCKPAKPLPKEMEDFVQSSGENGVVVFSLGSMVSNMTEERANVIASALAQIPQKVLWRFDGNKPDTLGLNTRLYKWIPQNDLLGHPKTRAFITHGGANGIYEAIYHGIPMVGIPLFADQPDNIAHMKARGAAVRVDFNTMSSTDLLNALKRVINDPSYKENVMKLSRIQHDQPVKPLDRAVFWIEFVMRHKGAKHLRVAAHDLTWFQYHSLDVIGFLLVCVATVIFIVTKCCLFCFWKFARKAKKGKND
# UGT1A4, sequence (P22310 29-534): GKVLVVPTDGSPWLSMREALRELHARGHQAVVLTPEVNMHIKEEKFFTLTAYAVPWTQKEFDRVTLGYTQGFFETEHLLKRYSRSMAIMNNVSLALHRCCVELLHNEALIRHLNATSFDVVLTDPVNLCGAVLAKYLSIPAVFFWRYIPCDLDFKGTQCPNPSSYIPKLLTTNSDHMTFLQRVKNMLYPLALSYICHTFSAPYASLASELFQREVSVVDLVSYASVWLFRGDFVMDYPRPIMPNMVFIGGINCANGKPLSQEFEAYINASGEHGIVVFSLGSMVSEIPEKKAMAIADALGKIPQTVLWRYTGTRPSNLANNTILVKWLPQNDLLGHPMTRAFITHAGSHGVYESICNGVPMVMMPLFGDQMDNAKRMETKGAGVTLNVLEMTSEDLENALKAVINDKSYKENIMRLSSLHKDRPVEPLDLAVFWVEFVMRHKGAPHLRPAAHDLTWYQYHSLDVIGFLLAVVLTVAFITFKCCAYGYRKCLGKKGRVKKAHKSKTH
# UGT1A3, sequence (P35503 29-534): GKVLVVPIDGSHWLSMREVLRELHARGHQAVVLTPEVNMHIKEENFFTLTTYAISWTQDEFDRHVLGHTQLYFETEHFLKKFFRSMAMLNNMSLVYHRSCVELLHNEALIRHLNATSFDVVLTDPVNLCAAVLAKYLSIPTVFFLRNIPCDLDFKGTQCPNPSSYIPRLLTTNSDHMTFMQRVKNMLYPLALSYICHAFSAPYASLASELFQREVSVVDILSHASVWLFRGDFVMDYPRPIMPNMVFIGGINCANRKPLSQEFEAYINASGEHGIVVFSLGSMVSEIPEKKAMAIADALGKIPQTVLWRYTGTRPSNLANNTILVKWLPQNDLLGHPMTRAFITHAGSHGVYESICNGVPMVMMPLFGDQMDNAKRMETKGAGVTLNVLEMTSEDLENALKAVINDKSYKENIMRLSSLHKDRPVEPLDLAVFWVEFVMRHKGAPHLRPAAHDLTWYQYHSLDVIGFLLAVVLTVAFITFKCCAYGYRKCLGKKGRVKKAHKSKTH
# UGT1A9, sequence (O60656 26-530): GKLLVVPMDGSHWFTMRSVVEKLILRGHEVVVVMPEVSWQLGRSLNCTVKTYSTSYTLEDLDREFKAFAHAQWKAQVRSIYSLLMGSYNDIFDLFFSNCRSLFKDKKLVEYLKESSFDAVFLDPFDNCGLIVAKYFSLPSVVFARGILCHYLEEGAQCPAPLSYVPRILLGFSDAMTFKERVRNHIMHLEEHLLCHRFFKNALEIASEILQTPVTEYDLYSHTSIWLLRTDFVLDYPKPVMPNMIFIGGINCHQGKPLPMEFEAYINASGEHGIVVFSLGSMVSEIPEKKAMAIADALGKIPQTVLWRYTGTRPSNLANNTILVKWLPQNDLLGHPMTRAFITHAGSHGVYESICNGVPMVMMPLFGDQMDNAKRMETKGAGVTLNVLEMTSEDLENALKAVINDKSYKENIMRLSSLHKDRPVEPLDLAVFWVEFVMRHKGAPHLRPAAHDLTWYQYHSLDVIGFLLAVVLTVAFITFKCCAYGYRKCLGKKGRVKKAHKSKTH
# UGT2B15, sequence (P54855 24-530): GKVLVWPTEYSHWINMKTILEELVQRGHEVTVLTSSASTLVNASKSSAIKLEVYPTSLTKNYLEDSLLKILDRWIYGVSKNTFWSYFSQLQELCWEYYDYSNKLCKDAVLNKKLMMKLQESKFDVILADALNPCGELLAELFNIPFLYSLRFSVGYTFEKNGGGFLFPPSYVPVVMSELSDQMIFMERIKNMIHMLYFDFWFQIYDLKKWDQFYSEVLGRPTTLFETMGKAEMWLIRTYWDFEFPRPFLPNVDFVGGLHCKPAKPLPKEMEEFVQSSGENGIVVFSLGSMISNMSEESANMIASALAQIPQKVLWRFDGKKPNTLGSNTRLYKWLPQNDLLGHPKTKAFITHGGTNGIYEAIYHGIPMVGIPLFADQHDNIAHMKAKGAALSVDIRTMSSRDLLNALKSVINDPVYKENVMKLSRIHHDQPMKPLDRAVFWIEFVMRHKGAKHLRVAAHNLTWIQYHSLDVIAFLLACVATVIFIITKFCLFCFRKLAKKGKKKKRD
smiles,measurement,setting,value
CC(=O)c1c(C)c2cnc(Nc3ccc(N4CCNCC4)cn3)nc2n(C2CCCC2)c1=O [palbociclib],share of palbociclib clearance by glucuronidation,[1],25%–30%
same,Clint at 5 μM compared with 0.045 μM,"[2]; co-culture hepatocytes, suggesting saturation of metabolic clearance",reduced
C=C[C@H]1C[N@@]2CC[C@H]1C[C@@H]2[C@@H](O)c1ccnc2ccc(OC)cc12 [quinidine],CYP2B6 induction (result in words),[3],did not induce
CC(=O)N1CCN(c2ccc(OCC3COC(Cn4ccnc4)(c4ccc(Cl)cc4Cl)O3)cc2)CC1 (stereo not shown) [ketoconazole],CYP3A4 induction Emax,[4],2 fold
"Nn1nnc2ccccc21 [ABT, Aminobenzotriazole]",inhibition of SULT2A1,[5],No significant inhibition
same,Ki,[6],> 20 mM
same,inhibition of SULT2B1,[7],No significant inhibition
same,Ki,[8],6.03 mM
same,inhibition of SULT1C2,[9],No significant inhibition
same,Ki,[10],4.58 mM
same,inhibition of SULT1C4,[11],No significant inhibition
same,inhibition of SULT1A3,[12],No significant inhibition
same,inhibition of SULT1B1,[13],No significant inhibition
same,"Ki,u HHEPs",[14],No inhibition
same,Ki,[15],5.45 mM
same,"Ki,u HHEPs",[16],No inhibition
same,Ki,[17],2.52 mM
same,inhibition of SULT1E1,[18],No significant inhibition
same,inhibition of SULT1A1,[19],No significant inhibition
O=C1CC[C@H](N2Cc3cc(N4CCN(CC5CCN(c6ccc([C@@H]7c8ccc(O)cc8CC[C@@H]7c7ccccc7)cc6)CC5)CC4)ccc3C2=O)C(=O)N1 [ARV-471],increase in palbociclib exposure recapitulated from Clint inhibition,[20],50%
same,IC50,[21],> 35 µM
same,glucuronide metabolism of palbociclib,"[2]; Hμrel and TruVivo, 5 μM palbociclib, 20 μM ARV‐471",completely inhibited
same,inhibition of metabolic clearance accounted for by glucuronide metabolism,"[2]; based on MS ionization and summed metabolite area ratios, 20 μM ARV‐471",up to 50%
same,direct inhibition of CYP3A activity,[22]; [26],no direct inhibition; also recorded: no direct or time‐dependent inhibition
same,time‐dependent inhibition of CYP3A,[22]; [26],no direct or time‐dependent inhibition
same,"Emax, increase in midazolam activity (CYP3A induction)","[22]; Hμrel, concentration and time‐dependent increase",3.8 fold
same,EC50,"[22]; human, Hμrel co-culture hepatocytes, probe midazolam (1'-hydroxylation)",250 nM
same,increase in palbociclib exposure (area under the curve),"[23]; co‐administration of palbociclib with ARV‐471, phase Ib",~ 50% and 50%
same,adverse event with increased palbociclib exposure,"[23]; palbociclib with ARV‐471, phase Ib",grade 3/4 neutropenia
same,effect on palbociclib sulfation over the time course,[24],apparent activation
same,IC50,[25],> 35 µM
